Data on two compounds can be found in article PMC5668626 (Biochemistry and Biophysics Reports, 2015).

In assay [1] the target is T1, PfP2-tetramer (Plasmodium falciparum P2, recombinant) (Plasmodium falciparum, UniProt O00806).
T1 sequence (O00806 1-112): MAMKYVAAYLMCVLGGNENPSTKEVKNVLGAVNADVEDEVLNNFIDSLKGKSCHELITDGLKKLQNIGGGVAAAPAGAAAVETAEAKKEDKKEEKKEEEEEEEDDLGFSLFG
Nature of the assay: isothermal titration calorimetry. Format: binding. The method, boiled down: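 Recombinant PfP2 tetramer (0.075 mM) in the sample cell, with buffer in the reference cell, at pH 7.4 and 25 °C. The hydrophobic dye ligand (15 mM, syringe) was added in 50 injections of 5 μl, each lasting 10 s and spaced 4 min apart, with stirring. Titration heats were fitted to a binding model for K, ΔH, ΔS and n.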
On the technique in general: Isothermal titration calorimetry measures the heat released or taken up as one component is titrated into another.

Assay [2] addresses Plasmodium falciparum P2 (recombinant) (Plasmodium falciparum). In words: SEC. Background: SEC sorts molecules by how far they enter the pores of the column.

As for `O=S(=O)(O)c1cccc2cccc(Nc3ccccc3)c12` [ANS], the Kd – broadly, the free concentration of one partner at which half of the binding sites on the other are occupied at equilibrium, for simple one-to-one binding – in assay [1] is 102 µM. Turning to “Plasmodium falciparum P2 (recombinant) (natural protein)”, the stoichiometry N – broadly, a count of units in the complex or per binding partner – in assay [2] is 4.
